As a reminder, the MIC is the lowest concentration that inhibits growth of the organism.

≈ marks a conversion by molar mass, not a printed value. Calls of active or inactive are those of the source. No cut-off for these calls is given here.

In assay [1] the test system is Salmonella enteritidis. Description: Antibacterial activity against wild type Salmonella enteritidis 5408 harboring gyrA D87Y mutant gene by CLSI method. It counts as functional, Salmonella enterica subsp. enterica serovar Enteritidis. The note with it: Salmonella enterica.
Assay [2] has as its system Salmonella enteritidis. Description: Antibacterial activity against ciprofloxacin-resistant Salmonella enteritidis 104 harboring gyrA D87Y/S83F mutant, soxR R20H mutant and soxS E52K mutant gene by CLSI method. The note with it: Salmonella enterica.
Assay [3] relates to Salmonella enteritidis. Description: Antibacterial activity against ciprofloxacin-susceptible Salmonella enteritidis 1A-revertC2 harboring gyrA D87Y/S83F mutant, parC D79N mutant, soxR R133C/R20H mutant, soxS E52K mutant and marA I111N/H115Q mutant gene after 70 passages by CLSI method. As to conditions: Salmonella enterica. It counts as functional, Salmonella enterica subsp. enterica serovar Enteritidis.

For assay [4], the system named is Salmonella enteritidis. Description: Antibacterial activity against ciprofloxacin-susceptibility revert strain of Salmonella enteritidis 104 harboring gyrA D87Y/S83F mutant, parC D79N mutant, soxR E16G/R20H mutant and soxS E52K mutant gene after 20 passages by CLSI method. It counts as functional, Salmonella enterica subsp. enterica serovar Enteritidis. The note with it: Salmonella enterica.

Assay [5] concerns Salmonella enteritidis. Briefly: Antibacterial activity against ciprofloxacin-resistant Salmonella enteritidis 5408 harboring gyrA D87Y mutant, gyrB E466D mutant, parE V461G mutant and ramR G25A mutant gene after 200 passages by CLSI method. It counts as functional, Salmonella enterica subsp. enterica serovar Enteritidis. The note with it: Salmonella enterica.
The test system of assay [6] is Salmonella enteritidis. Briefly: Antibacterial activity against wild type Salmonella enteritidis 104 harboring gyrA D87Y mutant gene by CLSI method. Format: functional, Salmonella enterica subsp. enterica serovar Enteritidis. The note with it: Salmonella enterica.
In assay [7] the test system is Salmonella enteritidis. Description: Antibacterial activity against ciprofloxacin-susceptibility revert strain of Salmonella enteritidis 104 harboring gyrA D87Y/S83F mutant, parC D79N mutant, soxR E16G/R20H mutant and soxS E52K mutant gene after 24 hrs by spectrophotometry. Format: functional, organism-based. As to conditions: Salmonella enterica subsp. enterica serovar Enteritidis. The gist of the method: (§1)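 Growth in TSB: colony from TSA (37°C, 18 h) grown overnight in 10 ml TSB, 1 ml into 100 ml TSB, shaken aerobically at 37°C. Absorbance read hourly for 8 h, then at 24 h, by spectrophotometer.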

Assay [8] concerns Salmonella enteritidis. Briefly: Antibacterial activity against wild type Salmonella enteritidis 104 harboring gyrA D87Y mutant gene assessed as length of bacterial rods by microscopy. Format: functional, Salmonella enterica subsp. enterica serovar Enteritidis.
The subject of assay [9] is Salmonella enteritidis. Briefly: Antibacterial activity against wild type Salmonella enteritidis 104 harboring gyrA D87Y mutant gene after 24 hrs by spectrophotometry. It counts as functional, organism-based. The note with it: Salmonella enterica subsp. enterica serovar Enteritidis. The gist of the method:
as §1

The test system of assay [10] is Salmonella enteritidis. Description: Antibacterial activity against ciprofloxacin-resistant Salmonella enteritidis 104 harboring gyrA D87Y/S83F mutant, soxR R20H mutant and soxS E52K mutant gene after 24 hrs by spectrophotometry. It counts as functional, organism-based. As to conditions: Salmonella enterica subsp. enterica serovar Enteritidis. In short, it runs like this:
as §1

Assay [11] concerns Salmonella enteritidis. Description: Antibacterial activity against ciprofloxacin-resistant Salmonella enteritidis 104 harboring gyrA D87Y/S83F mutant, soxR R20H mutant and soxS E52K mutant gene assessed as reduction in swim motility after overnight incubation. It counts as functional, Salmonella enterica subsp. enterica serovar Enteritidis. The gist of the method:
(§2)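 Swim assay: 1 µl of overnight culture spotted centrally on LB with 0.1% gellan gum, dried 1 h at room temperature, incubated overnight at 30°C. Visible spread measured with a ruler (mm). Reduction expressed relative to the parent strain.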

Assay [12] deals with Salmonella enteritidis. Briefly: Antibacterial activity against wild type Salmonella enteritidis 5408 harboring gyrA D87Y mutant gene assessed as width of bacterial rods by microscopy. It counts as functional, Salmonella enterica subsp. enterica serovar Enteritidis.
The subject of assay [13] is Salmonella enteritidis. Briefly: Antibacterial activity against ciprofloxacin-susceptibility revert strain of Salmonella enteritidis 104 harboring gyrA D87Y/S83F mutant, parC D79N mutant, soxR E16G/R20H mutant and soxS E52K mutant gene assessed as reduction in swarm motility after overnight incubation. Format: functional, Salmonella enterica subsp. enterica serovar Enteritidis. The gist of the method: (§3)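 Swarm assay: overnight LB culture pelleted, washed once, concentrated 50-fold. 2 µl spotted on LB with 0.2% gellan gum, incubated overnight at 30°C. Colony spread measured in mm. Reduction expressed relative to the parent strain.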

In assay [14] the test system is Salmonella enteritidis. Description: Antibacterial activity against ciprofloxacin-resistant Salmonella enteritidis 5408 harboring gyrA D87Y mutant, gyrB E466D mutant, parE V461G mutant and ramR G25A mutant gene assessed as reduction in swim motility after overnight incubation. Format: functional, Salmonella enterica subsp. enterica serovar Enteritidis. The gist of the method:
as §2

For assay [15], the system named is Salmonella enteritidis. Briefly: Antibacterial activity against wild type Salmonella enteritidis 5408 harboring gyrA D87Y mutant gene after 24 hrs by spectrophotometry. As to conditions: Salmonella enterica subsp. enterica serovar Enteritidis. It counts as functional, organism-based. In short, it runs like this: as §1
The subject of assay [16] is Salmonella enteritidis. Description: Antibacterial activity against wild type Salmonella enteritidis 5408 harboring gyrA D87Y mutant gene assessed as length of bacterial rods by microscopy. It counts as functional, Salmonella enterica subsp. enterica serovar Enteritidis.
The test system of assay [17] is Salmonella enteritidis. Description: Antibacterial activity against ciprofloxacin-resistant Salmonella enteritidis 5408 harboring gyrA D87Y mutant, gyrB E466D mutant, parE V461G mutant and ramR G25A mutant gene after 24 hrs by spectrophotometry. It counts as functional, organism-based. The note with it: Salmonella enterica subsp. enterica serovar Enteritidis. In short, it runs like this: as §1

In assay [18] the test system is Salmonella enteritidis. Description: Antibacterial activity against ciprofloxacin-resistant Salmonella enteritidis 5408 harboring gyrA D87Y mutant, gyrB E466D mutant, parE V461G mutant and ramR G25A mutant gene assessed as reduction in swarm motility after overnight incubation. It counts as functional, Salmonella enterica subsp. enterica serovar Enteritidis. In short, it runs like this: as §3

Assay [19] concerns Salmonella enteritidis. Description: Antibacterial activity against ciprofloxacin-susceptibility revert strain of Salmonella enteritidis 104 harboring gyrA D87Y/S83F mutant, parC D79N mutant, soxR E16G/R20H mutant and soxS E52K mutant gene assessed as reduction in swim motility after overnight incubation. Format: functional, Salmonella enterica subsp. enterica serovar Enteritidis. In short, it runs like this: as §2

The test system of assay [20] is Salmonella enteritidis. Briefly: Antibacterial activity against ciprofloxacin-resistant Salmonella enteritidis 104 harboring gyrA D87Y/S83F mutant, soxR R20H mutant and soxS E52K mutant gene assessed as width of bacterial rods by microscopy. It counts as functional, Salmonella enterica subsp. enterica serovar Enteritidis.
For assay [21], the system named is Salmonella enteritidis. Description: Antibacterial activity against ciprofloxacin-resistant Salmonella enteritidis 104 harboring gyrA D87Y/S83F mutant, soxR R20H mutant and soxS E52K mutant gene assessed as reduction in swarm motility after overnight incubation. Format: functional, Salmonella enterica subsp. enterica serovar Enteritidis. In short, it runs like this: as §3

For assay [22], the system named is Salmonella enteritidis. Briefly: Antibacterial activity against wild type Salmonella enteritidis 104 harboring gyrA D87Y mutant gene assessed as width of bacterial rods by microscopy. It counts as functional, Salmonella enterica subsp. enterica serovar Enteritidis.
Assay [23] deals with Salmonella enteritidis. Briefly: Antibacterial activity against Salmonella enteritidis by CLSI method. As to conditions: Salmonella enterica.
Assay [24] relates to Salmonella enteritidis. Description: Antibacterial activity against ciprofloxacin-susceptible Salmonella enteritidis 1A-revertC2 harboring gyrA D87Y/S83F mutant, parC D79N mutant, soxR R133C/R20H mutant, soxS E52K mutant and marA I111N/H115Q mutant gene after 70 passages after 24 hrs by spectrophotometry. Format: functional, organism-based. The note with it: Salmonella enterica subsp. enterica serovar Enteritidis. The gist of the method: as §1

The subject of assay [25] is Salmonella enteritidis. Briefly: Antibacterial activity against ciprofloxacin-resistant Salmonella enteritidis 5408 harboring gyrA D87Y mutant, gyrB E466D mutant, parE V461G mutant and ramR G25A mutant gene assessed as width of bacterial rods by microscopy. It counts as functional, Salmonella enterica subsp. enterica serovar Enteritidis.
Assay [26] has as its system Salmonella enteritidis. Briefly: Antibacterial activity against ciprofloxacin-resistant Salmonella enteritidis 104 harboring gyrA D87Y/S83F mutant, soxR R20H mutant and soxS E52K mutant gene assessed as length of bacterial rods by microscopy. It counts as functional, Salmonella enterica subsp. enterica serovar Enteritidis.
Assay [27] has as its system Salmonella enteritidis. Description: Antibacterial activity against ciprofloxacin-resistant Salmonella enteritidis 5408 harboring gyrA D87Y mutant, gyrB E466D mutant, parE V461G mutant and ramR G25A mutant gene assessed as length of bacterial rods by microscopy. Format: functional, Salmonella enterica subsp. enterica serovar Enteritidis.
The subject of assay [28] is Salmonella enteritidis. Briefly: Antibacterial activity against Salmonella enteritidis NCTC 13349 by CLSI method. It counts as functional, Salmonella enterica subsp. enterica serovar Enteritidis. As to conditions: Salmonella enterica.

As for `CC1(C)S[C@@H]2[C@H](NC(=O)[C@H](N)c3ccccc3)C(=O)N2[C@H]1C(=O)O` [AMPICILLIN], the MIC turned out to be 1 µg/mL (≈ 2.86 µM) in the assay on Salmonella enteritidis [1]; 16 µg/mL (≈ 45.8 µM) against Salmonella enteritidis [2]; 0.5 µg/mL (≈ 1.43 µM) with Salmonella enteritidis [3]; 4 µg/mL (≈ 11.4 µM) with Salmonella enteritidis [4]; 4 µg/mL (≈ 11.4 µM) in the assay with Salmonella enteritidis [5]; 1 µg/mL (≈ 2.86 µM) against Salmonella enteritidis [6].

Turning to `O=C(N[C@H](CO)[C@H](O)c1ccc([N+](=O)[O-])cc1)C(Cl)Cl` [CHLORAMPHENICOL], the MIC in the assay on Salmonella enteritidis [1] is 4 µg/mL (≈ 12.4 µM); with Salmonella enteritidis [2] it was 128 µg/mL (≈ 396 µM); with Salmonella enteritidis [3] it was 2 µg/mL (≈ 6.19 µM); in the assay with Salmonella enteritidis [4], 8 µg/mL (≈ 24.8 µM); against Salmonella enteritidis [5] it was 16 µg/mL (≈ 49.5 µM); against Salmonella enteritidis [6] it was 2 µg/mL (≈ 6.19 µM).

For `O=C(O)c1cn(C2CC2)c2cc(N3CCNCC3)c(F)cc2c1=O` [CIPROFLOXACIN], the outcome in the assay on Salmonella enteritidis [7], in the assay with Salmonella enteritidis [9], in the assay on Salmonella enteritidis [15] and in the assay with Salmonella enteritidis [24] was Active. Further, the Activity in the assay on Salmonella enteritidis [8] is on record as 1.02 um; in the assay with Salmonella enteritidis [12], 0.46 um; in the assay on Salmonella enteritidis [16], 1.1 um; in the assay on Salmonella enteritidis [20] it was 0.45 um; with Salmonella enteritidis [22], 0.43 um; in the assay with Salmonella enteritidis [25], 0.51 um. In addition, the Activity in the assay on Salmonella enteritidis [26] amounted to 1.16 um; in the assay on Salmonella enteritidis [27] it was 1 um. Besides, the result with Salmonella enteritidis [10] and in the assay with Salmonella enteritidis [17] was inactive. In addition, the “inhibition (INH)” value with Salmonella enteritidis [11] turned out to be 66%; in the assay with Salmonella enteritidis [13], 36%; in the assay on Salmonella enteritidis [14], 93%; with Salmonella enteritidis [18], 46%; in the assay on Salmonella enteritidis [19] it was 90%; with Salmonella enteritidis [21], 36%. This molecule also yielded a minimum inhibitory concentration (MIC) against Salmonella enteritidis [23] of 0.12 µg/mL (≈ 0.362 µM).

For `CCn1cc(C(=O)O)c(=O)c2ccc(C)nc21` [NALIDIXIC ACID], the minimal inhibitory concentration (MIC) in the assay with Salmonella enteritidis [1] was > 256 µg/mL; against Salmonella enteritidis [2] it was > 256 µg/mL; against Salmonella enteritidis [3], > 256 µg/mL; in the assay with Salmonella enteritidis [4], > 256 µg/mL; in the assay with Salmonella enteritidis [28], 8 µg/mL (≈ 34.4 µM); against Salmonella enteritidis [5] it was > 256 µg/mL. Besides, the MIC in the assay with Salmonella enteritidis [6] is > 256 µg/mL.

Take `CN(C)[C@@H]1C(O)=C(C(N)=O)C(=O)[C@@]2(O)C(O)=C3C(=O)c4c(O)cccc4[C@@](C)(O)[C@H]3C[C@@H]12` [TETRACYCLINE]: the MIC against Salmonella enteritidis [1] is 1 µg/mL (≈ 2.25 µM); against Salmonella enteritidis [2], 16 µg/mL (≈ 36 µM); against Salmonella enteritidis [3] it was 0.5 µg/mL (≈ 1.13 µM); with Salmonella enteritidis [4], 2 µg/mL (≈ 4.5 µM); in the assay with Salmonella enteritidis [5], 2 µg/mL (≈ 4.5 µM); against Salmonella enteritidis [6] it was 1 µg/mL (≈ 2.25 µM).

Values taken from ChEMBL document CHEMBL1240355 (2010).
